Data set [1] in a line: Distribution coefficient, log D at pH 7.4 after 4 hrs by shake flask method. The data set is classed as physicochemical. The following applies: octanol/water. The method in brief: (§1)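 Shake-flask n-octanol/buffer partition at room temperature, pH 1.0 (HCl) or pH 7.4 (phosphate), ionic strength 0.15 M KCl. Phases are presaturated by shaking for 4 h. Solute is about 0.1 mM in the aqueous phase, shaken about 20 min and centrifuged. Aqueous concentration is read by UV at λmax, with at least seven log D values per compound.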

The nature of data set [2]: Dissociation constant, pKa of the compound. The data set is classed as physicochemical. The method, boiled down:
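Potentiometric titration, at least four runs per compound, of about 1 mM aqueous solutions with ionic strength 0.15 M (KCl). Solutions acidified to pH 1.8 with 0.5 N HCl, then titrated with standardised 0.5 N KOH to pH 10.5, under argon at 25.0 ± 0.1 °C. For poorly soluble compounds, at least five titrations in 15-50 wt% methanol, extrapolated to zero cosolvent (Yasuda-Shedlovsky).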

Data set [3] concerns Aorta. In words: Vasorelaxation activity in Wistar rat thoracic aorta assessed as inhibition of L-phenylephrine-induced contraction. The data set is classed as functional, tissue-based. The method, boiled down: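 Endothelium-denuded thoracic aorta strips from male Wistar rats (180–200 g) equilibrated 120 min and contracted with 1 μM L-phenylephrine. At plateau, cumulative concentrations of the test agent are added. EC50 is given ± SEM (μM).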

Data set [4] deals with Aorta. The experiment in a line: Vasorelaxation activity in Wistar rat thoracic aorta assessed as inhibition of L-phenylephrine-induced contraction in presence of 1 uM 1H-[1,2,4]oxadiazolo[4,3-a]quinoxalin-1-one. It counts as functional, tissue-based. The method, boiled down:
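Denuded Wistar rat aortic strips with 1 μM ODQ added to the bath 5 min before contraction with 1 μM L-phenylephrine. Cumulative relaxant concentrations are added at plateau, and EC50 is given ± SEM (μM).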

Data set [5] in a line: Distribution coefficient, log D at pH 1.0 after 4 hrs by shake flask method. The data set is classed as physicochemical. The following applies: octanol/water. The method in brief: as §1
Data set [6] deals with Hepatocyte. In words: Antioxidant activity Wistar rat hepatocyte membrane assessed as Fe(3+)-ADP/NADPH-induced lipid peroxidation by TBA assay. The data set is classed as functional, cell-based. The method in brief:
(§2)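 Microsomes from male Wistar rat liver (180–200 g) in Tris-HCl/KCl pH 7.4 (2 mg protein/mL) with ADP 1 mM and FeCl3 50 μM, plus compound in DMSO (≤5%). Peroxidation started with NADPH 0.4 mM at 37 °C and sampled to 30 min. TBARS read at 543 nm against an MDA standard. Inhibition is taken from the 30-min plateau, with IC50 by nonlinear regression.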

A short description of data set [7]: Distribution coefficient, log D at pH 7.4 after 4 hrs. It counts as physicochemical. The settings on record: octanol/water. The method in brief:
as §1

In data set [8] the test system is Hepatocyte. The experiment in a line: Antioxidant activity Wistar rat hepatocyte membrane assessed as Fe(3+)-ADP/NADPH-induced lipid peroxidation at 1 mM by TBA assay. The data set is classed as functional, cell-based. The method, boiled down: as §2
Data set [9] relates to Hepatocyte. The experiment in a line: Antioxidant activity Wistar rat hepatocyte membrane assessed as Fe(3+)-ADP/NADPH-induced lipid peroxidation at 50 uM by TBA assay. The data set is classed as functional. The method in brief: as §2

The structures appear in SMILES notation. Calls of active or inactive are those of the source. The calls are words filed in the database; no cut-off is given here.

On to `O=C1OC(C(O)CO)C(OCCCOc2no[n+]([O-])c2-c2ccccc2)=C1O` (configuration not stated), for which the log distribution coefficient (logD) at 4 h worked out at 1.13 in data set [1] and 1.53 in data set [5]. Moreover, the pKa in [2] stood at 7.6. Also, the figures for the EC50 in the data set on Aorta [3] and in the data set with Aorta [4] were 3.8 µM and 80.9 µM, respectively. For the same compound, the IC50 in the data set on Hepatocyte [6] was found to be 17 µM.

On to `O=C1OC(C(O)CO)C(O)=C1OCCCCCCO[N+](=O)[O-]` (configuration not stated), for which the logD at 4 h in [1] was -1.93; in data set [5] it was 0.84. In data set [2], the pKa was determined as 3.56. Besides, the 50% effective concentration (EC50) in the data set with Aorta [3] was 7.1 µM; in the data set on Aorta [4], more than 100 µM. In addition, the concentration for half-maximal inhibition (IC50) in the data set with Hepatocyte [6] is more than 1000 µM.

On to `COC1=C(O)C(=O)O[C@@H]1[C@@H](O)CO`, for which the values for the logD at 4 h in data set [1] and in [5] were -1.61 and -1.41, respectively. In data set [2], the pKa came out at 7.54. Moreover, in the data set with Hepatocyte [6], the half-inhibitory concentration (IC50) was more than 1000 µM.

Turning to `O=C1OC(C(O)CO)C(OCCCCC(CO[N+](=O)[O-])O[N+](=O)[O-])=C1O` (configuration not stated), the logD at 4 h in data set [1] amounted to 0.66; in data set [5], 0.78. Moreover, in data set [2], the pKa amounted to 7.64. The concentration giving a half-maximal response (EC50) with Aorta [3] was 0.72 µM; with Aorta [4] it was more than 100 µM. The IC50 in the data set with Hepatocyte [6] worked out at 28 µM.

As for `O=C1OC(C(O)CO)C(OCCCOc2no[n+]([O-])c2S(=O)(=O)c2ccccc2)=C1O` (configuration not stated), the log distribution coefficient (logD) at 4 h in [1] came to 0.98; in data set [5], 1.18. The compound also had a pKa in data set [2] of 7.62. Further, the values for the concentration giving a half-maximal response (EC50) in the data set on Aorta [3] and in the data set on Aorta [4] were 0.034 µM and 7 µM, respectively. In the data set with Hepatocyte [6], the IC50 was 80 µM.

Regarding `O=C1OC(C(O)CO)C(OCCCCCCO[N+](=O)[O-])=C1O` (configuration not stated), the values for the logD at 4 h in [1] and in data set [5] were 0.76 and 0.86, respectively. Besides, the pKa in [2] was found to be 7.6. The EC50 was 2.1 µM in the data set with Aorta [3] and more than 100 µM with Aorta [4]. Besides, the IC50 in the data set with Hepatocyte [6] is 80 µM.

As to `O=C1OC(C(O)CO)C(OCCCO[N+](=O)[O-])=C1O` (configuration not stated), the figures for the pH-dependent lipophilicity (logD) at 4 h in [1] and in [5] were -0.55 and -0.48, respectively. In [2], this compound showed a pKa of 7.55. Also, the concentration for a half-maximal effect (EC50) was 55 µM in the data set on Aorta [3] and more than 100 µM in the data set on Aorta [4]. In addition, in the data set on Hepatocyte [6], the concentration for half-maximal inhibition (IC50) turned out to be 454 µM.

For `NC(=O)c1c(COC2=C(O)C(=O)OC2C(O)CO)no[n+]1[O-]` (configuration not stated), the logD at 4 h was -1.44 in data set [1] and -0.99 in data set [5]. This compound came in with a pKa in data set [2] of 7.07. For the same compound, the EC50 in the data set with Aorta [3] was 6 µM; with Aorta [4] it was more than 100 µM. Further, the half-inhibitory concentration (IC50) in the data set on Hepatocyte [6] is more than 1000 µM.

For the compound `COC1=C(O)[C@@H]([C@@H](O)CO)OC1=O`, the log distribution coefficient (logD) at 4 h in [7] was less than -2; in [5], -1.44. In [2], this compound showed a pKa of 3.23. The result in the data set on Hepatocyte [8] was inactive.

In the case of `O=C1O[C@H]([C@@H](O)CO)C(O)=C1O` [ASCORBIC ACID], the Activity with Hepatocyte [9] worked out at 77%. The same compound returned a pH-dependent lipophilicity (logD) at 4 h in [5] of -1.65.

Take `O=C1OC(C(O)CO)C(O)=C1OCCCO[N+](=O)[O-]` (configuration not stated): the logD at 4 h in data set [7] is less than -2; in data set [5], -0.26. Moreover, in [2], the pKa amounted to 3.19. The outcome in the data set with Hepatocyte [8] was inactive.

As to `O=C1OC(C(O)CO)C(O)=C1OCCCOc1no[n+]([O-])c1-c1ccccc1` (configuration not stated), the values for the logD at 4 h in data set [1] and in [5] were -1.35 and 1.71, respectively. Moreover, the pKa in data set [2] is 3.44. Moreover, the figures for the EC50 in the data set on Aorta [3] and with Aorta [4] were 32 µM and more than 100 µM, respectively. The IC50 with Hepatocyte [6] turned out to be 392 µM.

As usually defined, the logD is the decadic logarithm of the distribution of all forms, ionised or not, between an organic phase and buffer at a given pH. Higher therefore signals higher lipophilicity. In general, pKa refers to the negative logarithm of the acid dissociation constant. Read a low pKa as a group that gives up its proton readily. What is called EC50 is the midpoint of the concentration-response curve. The IC50 is the concentration that gives 50% inhibition.

Values taken from ChEMBL document CHEMBL1157181, “Novel antioxidant agents deriving from molecular combination of Vitamin C and NO-donor moieties” (Bioorg Med Chem, 2008).
